In ChEMBL document CHEMBL3997850 (ACS Med Chem Lett, 2017):
Calls of active or inactive are those of the source.

Columns and labels:
[1] = target: T1, Indoleamine 2,3-dioxygenase 1 (Homo sapiens, UniProt P14902); experiment: Inhibition of human N-terminal His-tagged IDO1 expressed in Escherichia coli using D-Trp as substrate
[2] = target: T1, Indoleamine 2,3-dioxygenase 1; experiment: Inhibition of IDO1 in IFN-gamma-stimulated human HeLa cells assessed as decrease in kynurenine levels after 48 hrs; assay type: cell-based
Liver [3] = experiment: Intrinsic clearance in rat hepatic S9 fraction at 5 uM in presence of UDPGA measured over 30 mins by LC/MS analysis; assay type: ADME; settings: s9, 0.5 h
Liver [4] = experiment: Intrinsic clearance in rat hepatic S9 fraction at 5 uM in presence of UDPGA/NADPH measured over 30 mins by LC/MS analysis; assay type: ADME, tissue-based; settings: s9, 0.5 h
Procedure, shortened: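 Rat hepatic S9 (2 mg/mL protein) with compound 5 µM, 50 mM Tris-HCl pH 7.5, 8 mM MgCl2, 2 mM NADPH, 2 mM UDPGA, 12.7 µM alamethicin, 37 °C. Reaction started with S9. Aliquots taken over 0–30 min, quenched with acetonitrile, analyzed by LC/MS.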

[5] = Permeability across apical to basolateral side in human Caco2 cells at 50 uM after 120 mins by LC/MS analysis; assay type: ADME, cell-based; settings: Caco-2, read-out: permeability
Procedure, shortened: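 Caco-2 cells (passages 21–45) seeded at 4,000/well on PET transwell filters and used 21–26 days after seeding. Monolayers accepted at TEER ≥300 Ω·cm² and run in Hank's balanced salt solution. After 120 min incubation, receiver-side sample taken, acetonitrile-precipitated, quantified by LC/MS.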

Plasma = experiment: Fraction unbound in human plasma after 2 hrs by equilibrium dialysis method; assay type: ADME, cell-free
Procedure, shortened: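 Equilibrium dialysis of human plasma (1 mL) containing compound against 1 mL 0.133 M phosphate buffer pH 7.4. Membrane cut-off 10,000 Da, teflon cells rotated at 12 rpm for 2 h at 37 °C. Recovered volumes weighed and matrix-matched 1:1. Acetonitrile precipitation, LC/MS/MS of both sides.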

Rattus norvegicus = experiment: AUC in rat at 5 mg/kg, iv or 5 mg/kg, po by LC/MS/MS analysis; assay type: ADME, organism-based; settings: in vivo
Procedure, shortened: (§1)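 Male rats, 5 mg/kg IV in 10% DMAC/saline or 5 mg/kg oral in 0.5% aqueous methylcellulose. Plasma (EDTA) sampled pre-dose to 24 h. Quantified by acetonitrile precipitation and LC/MS/MS (2–10000 nM range, 0.1 mL). Non-compartmental analysis of concentration–time data.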

[6] = Half life in rat at 5 mg/kg, po by LC/MS/MS analysis; assay type: ADME, organism-based; settings: in vivo; procedure, shortened: as §1
[7] = Half life in cynomolgus monkey at 10 mg/kg, po by LC/MS/MS analysis; assay type: ADME, organism-based, Macaca fascicularis; settings: in vivo
Procedure, shortened: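 Male cynomolgus monkeys given 4 mg/kg IV (5% DMAC, 40% propylene glycol in saline) or 10 mg/kg orally (0.5% methylcellulose). EDTA plasma collected pre-dose through 24 h. Acetonitrile protein precipitation, then LC/MS/MS quantification, linear 2–10000 nM. PK parameters by standard non-compartmental methods.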

CT26 [8] = experiment: Antitumor activity against mouse CT26 cells allografted in immunocompetent Balb/c mouse assessed as reduction in tumor growth at 30 mg/kg, po measured on day 24 relative to vehicle-treated control; assay type: functional
[9] = AUC in mouse CT26 cells allografted immunocompetent Balb/c mouse model at 30 mg/kg, po by LC/MS/MS analysis; assay type: ADME, organism-based; settings: in vivo
CT26 [10] = experiment: Antitumor activity against mouse CT26 cells allografted in po dosed Balb/c nu/nu mouse assessed as tumor growth inhibition; assay type: functional, organism-based
Mus musculus = experiment: In vivo inhibition of IDO1 in wild type C57BL/6 mouse assessed as reduction in kynurenine levels in plasma at 50 mg/kg, po qd after 8 hrs by LC/MS/MS analysis; assay type: functional, organism-based
Procedure, shortened: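 Fed C57BL/6 mice given a single dose; food then removed. At various timepoints, blood taken by cardiac puncture. Plasma diluted 10-fold in water, TCA protein precipitation, then LC/MS/MS for tryptophan, kynurenine (linear 20–10,000 nM kynurenine, 200–100,000 nM tryptophan) and drug, against aqueous standards.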

T1 sequence (P14902 whole entry): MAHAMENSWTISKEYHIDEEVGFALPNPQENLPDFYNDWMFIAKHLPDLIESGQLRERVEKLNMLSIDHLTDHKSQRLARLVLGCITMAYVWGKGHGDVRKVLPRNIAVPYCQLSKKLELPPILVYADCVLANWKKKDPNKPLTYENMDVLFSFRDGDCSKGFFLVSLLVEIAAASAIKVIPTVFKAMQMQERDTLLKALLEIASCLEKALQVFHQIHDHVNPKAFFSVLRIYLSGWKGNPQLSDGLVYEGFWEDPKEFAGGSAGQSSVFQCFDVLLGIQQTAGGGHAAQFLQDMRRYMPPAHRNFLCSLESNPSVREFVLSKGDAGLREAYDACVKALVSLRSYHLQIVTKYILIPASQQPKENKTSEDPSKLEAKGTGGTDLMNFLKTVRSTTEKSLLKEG

SMILES	IC50 [1] [nM]	IC50 [2] [nM]	CLH (Liver [3]) [mL/min/kg]	CLH (Liver [4]) [mL/min/kg]	Papp A→B at 2 h, 50 µM [5] [×10⁻⁶ cm/s]	Fu (Plasma) [%]	AUC (Rattus norvegicus) [µM·h]	half-life [6] [h]	half-life [7] [h]	AUC [9] [µM·h]	Efficacy (CT26 [8]) [%]	TGI (CT26 [10])	inhibition (Mus musculus)
NS(=O)(=O)NCCNc1nonc1C(=NO)Nc1ccc(F)c(Cl)c1	120	11	8.3	13	4.3	3.8	3.3	2.7	4	15.1	13		
Nc1nonc1C(=Nc1ccc(F)c(Br)c1)NO	50	10	> 36.7	23.3									
NS(=O)(=O)NCCNc1nonc1/C(=N/O)Nc1ccc(F)c(Br)c1 [EPACADOSTAT]											56	inactive	Active
Nc1nonc1C(=NO)Nc1ccc(F)c(Cl)c1			> 36.7	> 36.7									
CN(C)c1nonc1/C(=N/O)Nc1ccc(F)c(Br)c1	> 5000	> 5000	> 36.7	> 36.7									
O/N=C(\Nc1ccc(F)c(Br)c1)c1nonc1NCc1ccccc1	230	280	35	> 36.7		< 0.5							

The next lines start with results.

IC50 [1] [nM]	IC50 [2] [nM]	CLH (Liver [3]) [mL/min/kg]	CLH (Liver [4]) [mL/min/kg]	Papp A→B at 2 h, 50 µM [5] [×10⁻⁶ cm/s]	Fu (Plasma) [%]	AUC (Rattus norvegicus) [µM·h]	half-life [6] [h]	half-life [7] [h]	AUC [9] [µM·h]	SMILES	Efficacy (CT26 [8]) [%]	TGI (CT26 [10])	inhibition (Mus musculus)
200	100	> 36.7	> 36.7	44	0.9					COCCNc1nonc1/C(=N/O)Nc1ccc(F)c(Br)c1			
170	22	> 36.7	> 36.7	31	2.3					OCCNc1nonc1/C(=N/O)Nc1ccc(F)c(Br)c1			
180	35	23.3	> 36.7							CCNc1nonc1/C(=N/O)Nc1ccc(F)c(Br)c1			
100	14	> 36.7	> 36.7							CNc1nonc1/C(=N/O)Nc1ccc(F)c(Br)c1			
290	98	18.3	15	1.8	6.1					NCCNc1nonc1/C(=N/O)Nc1ccc(F)c(Br)c1			
210	17	15	33	19	4.4					CC(=O)NCCNc1nonc1/C(=N/O)Nc1ccc(F)c(Br)c1			
100	16	12	25	24	2.4					CS(=O)(=O)NCCNc1nonc1C(=NO)Nc1ccc(F)c(Br)c1			
